FGF22 binding: binders of recombinant human FGF22 by thermal shift; Q9HCT0; activity (Tm shift, normalised), % at 9.99 µM; actives 1.5% (n = 340,000); SYPRO orange fluorescence; percent of sucrose octasulfate shift, DMSO zero;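 active means mean Tm shift, scaled 0 neutral to 100 positive control, at about 1.3% or above, every replicate too, limit read from the data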
Target sequence (Q9HCT0 whole entry, looked up): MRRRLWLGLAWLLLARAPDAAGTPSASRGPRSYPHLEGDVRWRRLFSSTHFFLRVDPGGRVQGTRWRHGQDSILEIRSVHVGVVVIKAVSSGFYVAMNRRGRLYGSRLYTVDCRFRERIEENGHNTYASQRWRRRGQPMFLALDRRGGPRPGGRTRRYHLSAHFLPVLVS
Rtt109 HAT inh: inhibitors of Candida albicans Rtt109/Vps75 histone acetyltransferase | inhibition, % at 34.9 µM | purified Rtt109/Vps75, ThioGlo CoA-SH fluorescence, 4 h | actives 0.16% (n = 330,000) | Q5AAJ8;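 active means inhibition of at least 50% in every replicate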
Efflux pump inh: blocks antifungal efflux pumps in multiplex yeast assay. S. cerevisiae Candida pump triplex, Nile Red efflux. actives 0.44% (n = 330,000). inhibition, % at 10 µM. AID 485275;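 active means plate passing quality check with inhibition over a set limit, or well fluorescence over plate mean plus 4 SD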;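 further: Nile Red retained in pooled yeast measured as flow cytometry median fluorescence; 0% = buffer negative control and 100% = Enniatin B positive control; higher means more Nile Red kept so more efflux inhibition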
ASAP1 GAP inh: blocks human ASAP1-stimulated Arf1 GTP hydrolysis | Q9ULH1 | GDP FP detection | inhibition, % at 16.5 µM | actives 0.19% (n = 360,000) | AID 624377; in the data active means inhibition above about 25%;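 further: 0% = vehicle with enzyme and substrate and 100% = no enzyme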
ARFGAP1 inh: inhibitors of rat ARFGAP1 | actives 0.26% (n = 360,000) | inhibition, % at 16.5 µM | Arfgap1-stimulated ARF1 GTP hydrolysis, GDP FP detection | AID 651572;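 active means inhibition above a per-plate limit, mean inhibition of low control wells plus 3 SD, cut at about 25% in these data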;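 further: 0% = DMSO wells with enzyme and 100% = wells lacking Arfgap1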
Target sequence (Q62848 1-136 limits assumed): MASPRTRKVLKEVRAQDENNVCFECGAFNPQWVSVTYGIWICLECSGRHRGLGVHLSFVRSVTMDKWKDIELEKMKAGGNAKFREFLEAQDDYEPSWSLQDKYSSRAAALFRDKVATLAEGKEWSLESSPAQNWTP
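System: truncated rat Arfgap1 GAP domain / Benchmarks: high control wells lacking Arfgap1, low control full reaction with DMSO / Times: compound-enzyme preincubation 20 min, reaction 120 min, detection 60 min, 25 °C / Repeats: one replicate per compound / Also added: human ARF1(Δ1-17)-GTP substrate / Measured by: Tracer-displacement fluorescence polarization with EDTA stop, 620/688 nm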
* = called active by the depositor; x = no result shown; ! = a repeat was not active. The list is not random: actives were taken first. Their share in the collection is about 1.9%.

SMILES | FGF22 binding | Rtt109 HAT inh | Efflux pump inh | ASAP1 GAP inh | ARFGAP1 inh
COc1ccccc1/C=C/C(=O)Oc1cccc2cccnc12 | 43* | 11 | 0 | 3 | 6
COC(=O)c1cc(NC(=O)/C=C/c2ccccc2)ccc1O | 43* | x | 0 | 7 | -15
CC(=O)Nc1ccc(S(=O)(=O)Nc2nc3ccccc3nc2Nc2ccccc2)cc1 | 1 | 1 | 0 | 14 | -11
CCOC(=O)[C@@H]1[C@H]2COc3cc(OC)ccc3[C@@H]2N2C(=O)N(c3ccc(C)cc3)C(=O)[C@]12C | 0 | 15 | 0 | 3 | -10
CN(C)CCN1CCN(C2CN(Cc3cn(Cc4cccc(Cl)c4)nn3)S(=O)(=O)C2)CC1 (configuration not stated) | 0 | x | x | 4 | -18
COc1ccc(-n2sc3ccc(F)cc3c2=O)cc1 | 0 | 159* | 0 | -7 | 0
O=C(COC(=O)Cn1nc(-c2ccccc2)oc1=O)Nc1ccc(F)cc1 | 0 | -6 | 0 | 1 | 4
C[C@H](O)C#Cc1cnc2c(c1)C(=O)N([C@H](C)CO)C[C@@H](C)[C@@H](CN(C)C(=O)c1ccc(F)cc1)O2 | 0 | x | x | x | x
CC(C)N(C(=S)NC1CC2CCC1C2)c1ccccc1 (configuration not stated) | 44* | x | 0 | -13 | 15
Nc1ccc(CSc2ccccc2)cc1 | 43* | 0 | x | -4 | 11
COCCN(C(=O)COC(=O)Cc1ccc(Cl)cc1)c1c(N)n(Cc2ccccc2)c(=O)[nH]c1=O | 0 | x | x | -6 | -3
CN(C)C(=O)c1cc(C(=O)c2ccccc2Cl)c[nH]1 | 43* | -3 | 0 | 13 | -2
COc1ccccc1NC1=C(Cl)C(=O)N(C2CCCCC2)C1=O | x | 52* | 0 | -6 | -3
Cn1cccc1/C=N/NC(=O)CSc1nc2ccccc2n1C | 0 | 7 | 0 | 2 | -10
O=C(CN1CCCC1)Nc1ccc(F)cc1 | 43* | -2 | 0 | -4 | -5
COc1ccc(-c2n(CC(=O)OC3CC(C)CCC3C(C)C)c3ccccc3[n+]2C)cc1 (configuration not stated) | 44* | -2 | x | 9 | 0
Cc1ccc(-c2nnc(N(C)C(=O)c3cccnc3)s2)cc1 | x | 0 | 0 | -5 | 2
COc1cc(-c2nc3n(n2)C(c2ccncc2)C2=C(CCCC2=O)N3)cc(OC)c1OC (configuration not stated) | 44* | 6 | 0 | 17 | -4
CC(C)CC#Cc1ccc2c(c1)O[C@H](CN(C)C(=O)NC(C)C)[C@@H](C)CN([C@@H](C)CO)S2(=O)=O | 0 | x | x | x | x
C[C@H]1CCCCO[C@@H](CN(C)S(=O)(=O)c2ccc(F)cc2)[C@@H](C)CN([C@@H](C)CO)C(=O)c2cc(NC(=O)CCC(F)(F)F)ccc2O1 | 0 | x | x | x | x
CCOc1ccccc1C(=O)NCC(=O)OCC(=O)N1CCCC1 | 0 | -5 | 0 | 13 | 0
C=C(C1=CCN(S(=O)C(C)(C)C)[C@H]1CCO)c1ccccc1 (some centres not stated) | 0 | 1 | x | 3 | 12
C[C@@H]1CN([C@H](C)CO)C(=O)c2cc(NC(=O)Nc3ccc(C(F)(F)F)cc3)ccc2O[C@@H](C)CCCCO[C@H]1CN(C)C(=O)Nc1ccc(F)cc1 | 1.4* | x | x | x | x
COc1ccc(/C=N/NC(=S)Nc2cccc(C(=O)O)c2)cc1 | x | 36 | 0 | 6 | 19
CC(SCc1ccccc1)C(=O)NCc1ccccn1 (configuration not stated) | 0 | -11 | x | -8 | -11
SMILES | FGF22 binding | Rtt109 HAT inh | Efflux pump inh | ASAP1 GAP inh | ARFGAP1 inh
COC(=O)C1CC(O)CN1C(=O)Nc1ccccc1 (configuration not stated) | 43* | 1 | 0 | 0 | 7
Cc1nn(C)c(Oc2cccc(C(F)(F)F)c2)c1C=O | 43* | 6 | 0 | 2 | -2
Cc1[nH]n(-c2nc(-c3ccc(Cl)cc3)cs2)c(=O)c1N=Nc1ccc(O)cc1 | 43* | -2 | 0 | -10 | -1
C#CCOCCOCCOCCNc1nc(N2CCN(C(=O)CCCCCCCCCCNC(=O)[C@H]([C@@H](C)CC)n3cc(CCCCN=C(N)N)nn3)CC2)nc(N2CCN(C(=O)CCCCCCCCCCNC(=O)[C@H](CCCN=C(N)N)n3cc(C[C@@H](C)CC)nn3)CC2)n1 | x | x | 6.2* | x | x
Cc1[nH]n(-c2ccccc2)c(=O)c1C=NC1CCCCC1 | 0 | 59* | 0 | 2 | 3
O=C(NCc1cccnc1)C(=O)NC1CCCCC1 | 0 | 6 | 0 | 4 | 9
Cc1ccccc1C(=O)NCCNC(=O)c1ccco1 | 0 | 51* | 0 | -6 | 0
CN1CCN(C(=O)CSc2cc(=O)n(C)c3ccccc23)CC1 | 43* | -4 | 0 | 15 | 12

Compound activity deposited in PubChem by several laboratories.
